Experimental data as given in publication PMC4872389 (The American journal of Chinese medicine, 2016).

Experiments:
[1] = Plasma and tissue D, DA, DOH after a single gavage dose of D/DA; assay type: in vivo, male C57BL/6 mice
Method in brief: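 Male C57BL/6 mice, 6–7 weeks old, 5 per group, got one gastric gavage of 3 mg D/DA (1.8 mg D + 1.2 mg DA) in 0.3 mL of 10% ethanol/20% PEG400/3.3% Tween80/66.7% USP 5% dextrose. Plasma (cardiac puncture, heparin) and tissues were collected at time points over 24 h. Water homogenates (ice bath) were extracted with ethyl acetate. Analysis was HPLC-UV, except prostate by UHPLC-MS/MS.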

[2] = Plasma and tissue D, DA, DOH after sub-chronic dietary AGN exposure; assay type: in vivo, male C57BL/6J mice; conditions: for Terminal-bleed plasma level by HPLC-UV: 0.5% and 1% AGN diet, 6 weeks, all but one mouse; for concentration at 6 weeks: male, C57BL/6J, mouse, oral
Method in brief: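 Male C57BL/6J mice, 6 weeks old, 10 per group, were fed AIN-93M diet containing 0.5% or 1% (w/w) AGN extract ad libitum for 6 weeks. Terminal plasma was taken by cardiac puncture (heparin) under anesthesia, 1–4 pm. Tissues were homogenized in 4 volumes of water. Samples were extracted with ethyl acetate and analyzed by HPLC-UV, with D and DA quantitated together. Values are mean ± SE, n=5.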

cytochrome p450 (Cyp) = conditions: orally administered general Cyp inhibitor; ref Zhang et al., 2015b; cited from earlier work
[3] = rat, in vivo; cited from earlier work
[4] = Plasma, tissue and urine pyranocoumarins after repeated i.p. AGN; assay type: in vivo, CD-1 mice; conditions: 3 h after last i.p. injection of AGN
Method in brief: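 CD-1 mice, 8–10 weeks old, 6 per sex per group, were kept on AIN-93M diet. They received i.p. vehicle or AGN extract at 100, 200 or 300 mg/kg in 0.3 mL, six days/week for 4 weeks, with dose adjusted weekly to body weight. Blood and organs were taken 3 h after the last injection. Extracts were made with ethyl acetate and analyzed by HPLC-UV; n=4~6 per dose group.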

[5] = adipose, single gavage 3 mg D/DA
[6] = kidney, single gavage 3 mg D/DA
[7] = male, C57BL/6, mouse, plasma, po, 3 mg
[8] = prostate, single gavage 3 mg D/DA

Row | Cmax [1, 5] [µmol/kg] | Cmax ([1]; brain, single gavage 3 mg D/DA) [µmol/kg] | Cmax [1, 6] [µmol/kg] | Cmax ([1]; liver, single gavage 3 mg D/DA) [µmol/kg] | Cmax ([1]; lung, single gavage 3 mg D/DA) [µmol/kg] | Cmax [1, 7] [µM] | Tmax ([1]; male, C57BL/6, mouse, po, 3 mg) [h] | Cmax [1, 8] [µmol/kg] | concentration at 6 weeks ([2]; brain) [µM] | concentration at 6 weeks ([2]; kidney) [µM] | concentration at 6 weeks ([2]; liver) [µM] | concentration at 6 weeks ([2]; lung) [µM] | concentration at 6 weeks ([2]; plasma, 0.5 % AGN in diet) [µM] | concentration at 6 weeks ([2]; plasma, 1 % AGN in diet) [µM] | concentration at 6 weeks ([2]; prostate) [µM] | Content in liver, lung, kidney and brain relative to plasma [4] | Compound | Terminal-bleed plasma level by HPLC-UV [2] | Increase of prostate retention on blocking Cyp activities (cytochrome p450 (Cyp)) | Reported safe dose [3] [mg D/kg]
1 | 7.26 | 1.78 | 5.51 | 2.95 | 3.13 | 0.76 | 1 | 14.80 | – | – | – | – | – | – | – | – | C/C=C(/C)C(=O)O[C@H]1Cc2cc3ccc(=O)oc3cc2OC1(C)C [DA, decursinol angelate] | below limit of detection | 2 orders of magnitude | –
2 | 28.5 | 23.3 | 50.4 | 47.8 | 31.6 | 39.8 | 1 | 46.4 | 2.97 | 14.4 | 41.1 | 3.33 | 0.99 ± 0.11 | 2.44 ± 0.52 | 12.8 | lower than its plasma level | CC1(C)Oc2cc3oc(=O)ccc3cc2C[C@@H]1O [DOH, decursinol] | – | – | –

Row | Compound | Cmax [1, 5] [µmol/kg] | Cmax ([1]; brain, single gavage 3 mg D/DA) [µmol/kg] | Cmax [1, 6] [µmol/kg] | Cmax ([1]; liver, single gavage 3 mg D/DA) [µmol/kg] | Cmax ([1]; lung, single gavage 3 mg D/DA) [µmol/kg] | Cmax [1, 7] [µM] | Tmax ([1]; male, C57BL/6, mouse, po, 3 mg) [h] | Cmax [1, 8] [µmol/kg] | concentration at 6 weeks ([2]; brain) [µM] | concentration at 6 weeks ([2]; kidney) [µM] | concentration at 6 weeks ([2]; liver) [µM] | concentration at 6 weeks ([2]; lung) [µM] | concentration at 6 weeks ([2]; plasma, 0.5 % AGN in diet) [µM] | concentration at 6 weeks ([2]; plasma, 1 % AGN in diet) [µM] | concentration at 6 weeks ([2]; prostate) [µM] | Content in liver, lung, kidney and brain relative to plasma [4] | Terminal-bleed plasma level by HPLC-UV [2] | Increase of prostate retention on blocking Cyp activities (cytochrome p450 (Cyp)) | Reported safe dose [3] [mg D/kg]
3 | CC(C)=CC(=O)O[C@H]1Cc2cc3ccc(=O)oc3cc2OC1(C)C [D, decursin] | 1.75 | 1.00 | 0.42 | 0.38 | 0 | 0.38 | 1 | 4.90 | – | – | – | – | – | – | – | – | below limit of detection | 2 orders of magnitude | 250
